Assay results reported in ChEMBL document CHEMBL4732158, “Bicyclic Ligand-Biased Agonists of S1P: Exploring Side Chain Modifications to Modulate the PK, PD, and Safety Profiles” (J Med Chem, 2021).
Each block holds one compound with its values, some of them ahead of it.

Key:
[1] = Antimigratory activity against human T cells assessed as inhibition of S1P-induced T cell migration preincubated for 10 mins followed by addition of S1P measured after 120 mins by calcein-AM dye based fluorescence analysis; assay type: functional
Rattus norvegicus [2] = assay: Reduction in circulating lymphocytes count in Lewis rat at 2 mg/kg, po measured at 4 hrs by hematology analyzer based analysis; assay type: functional; parameters: scale not given: the % may be the effect or the level left
Outline: (§1)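 Lewis rats (n = 2−4) dosed orally; whole-blood lymphocyte counts taken 4 h and 24 h after dosing and reduction expressed versus vehicle-treated rats. Significance by ANOVA with Dunnett's test (p < 0.05 vs vehicle). Blood levels of parent and phosphate metabolite measured at the same time points in this PK/PD screen.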

[3] = Pulmonary toxicity in Lewis rat assessed as fold elevation of BAL protein content at 10 mg/kg, po by chemistry analyzer based analysis relative to control; assay type: organism-based; details: in vivo, 2 mg/kg, in the assay text read “2 mg/kg” for “10 mg/kg”
Outline: (§2)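 Lewis rats dosed orally; bronchoalveolar lavage protein measured at study end, expressed as fold over vehicle control.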

[4] = Drug concentration in Lewis rat blood assessed as concentration of parent compound at 2 mg/kg, po measured at 4 hrs by LC-MS/MS analysis; assay type: ADME, organism-based; details: read-out: Ct; for concentration at 4 h: Lewis, blood
Outline: (§3)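 Lewis rats (n = 2−4) dosed orally at 0.5, 1, 2 or 5 mg/kg; blood parent and phosphate metabolite concentrations and lymphocyte counts taken 4 and 24 h post-dose; phosphate-to-parent ratio from 24 h levels; significance versus vehicle by ANOVA with Dunnett's test.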

[5] = Drug concentration in Lewis rat blood assessed as concentration of parent compound at 2 mg/kg, po measured at 24 hrs by LC-MS/MS analysis; assay type: ADME, organism-based; details: in vivo, read-out: Ct; outline: as §3
[6] = Ratio of drug metabolism in Lewis rat blood assessed as phosphate ester metabolite to parent drug at 2 mg/kg, po measured at 24 hrs by LC-MS/MS analysis; assay type: ADME, organism-based; details: in vivo; outline: as §3
[7] = Cardiotoxicity in human iPSC derived cardiomyocytes assessed as change in heart rate at 10 nM measured over 2 hrs by multi-electrode array relative to control; assay type: toxicity, cell-based; details: stem cell-derived cardiomyocyte, 0.01 µM
Outline: (§4)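 Phosphate metabolite of each compound prepared and tested on cultured human induced pluripotent stem cell-derived cardiomyocytes at 1 and 10 nM; beat rate change averaged over three or more replicates per concentration unless noted (some n = 2).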

[8] = Reduction in circulating lymphocytes count in Lewis rat at 2 mg/kg, po measured at 24 hrs by hematology analyzer based analysis; assay type: Functional, organism-based; parameters: scale not given: the % may be the effect or the level left; details: in vivo; outline: as §1
[9] = Cardiotoxicity in human iPSC derived cardiomyocytes assessed as change in heart rate at 1 nM measured over 2 hrs by multi-electrode array relative to control; assay type: toxicity, cell-based; details: stem cell-derived cardiomyocyte, 0.001 µM; outline: as §4
[10] = Half life in Lewis rat at 2 mg/kg, po measured at 4 to 72 hrs; assay type: ADME, organism-based; details: Lewis, in vivo, time 4-72 hrs
Outline: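 Half-life estimated from oral-dosing blood PK profiles in Lewis rats sampled at four time points: 4, 24, 48 and 72 h.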

[11] = biological target: T1, Sphingosine 1-phosphate receptor 1 (Homo sapiens, UniProt P21453); assay: Agonist activity at recombinant human S1P1 expressed in CHO cell membranes assessed as stimulation of [35S]-GTPgammaS binding measured after 45 mins by liquid scintillation counting method; assay type: functional, Cell membrane
T1 sequence (P21453 whole entry): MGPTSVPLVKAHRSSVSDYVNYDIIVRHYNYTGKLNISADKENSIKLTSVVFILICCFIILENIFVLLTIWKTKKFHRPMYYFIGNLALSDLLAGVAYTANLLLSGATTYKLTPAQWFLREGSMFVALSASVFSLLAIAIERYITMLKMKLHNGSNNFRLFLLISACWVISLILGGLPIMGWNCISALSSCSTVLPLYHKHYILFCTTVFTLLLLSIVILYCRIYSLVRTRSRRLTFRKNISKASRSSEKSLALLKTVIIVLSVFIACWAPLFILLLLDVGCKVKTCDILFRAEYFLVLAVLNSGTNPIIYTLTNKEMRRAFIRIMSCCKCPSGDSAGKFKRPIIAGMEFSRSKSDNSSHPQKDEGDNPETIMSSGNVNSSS

[12] = biological target: Sphingosine 1-phosphate receptor 3 (Homo sapiens, UniProt Q99500); assay: Agonist activity at recombinant human S1P3 expressed in CHO cell membranes assessed as stimulation of [35S]-GTPgammaS binding measured after 45 mins by liquid scintillation counting method; assay type: functional, Membrane
Chain of Sphingosine 1-phosphate receptor 3 (Q99500 whole entry): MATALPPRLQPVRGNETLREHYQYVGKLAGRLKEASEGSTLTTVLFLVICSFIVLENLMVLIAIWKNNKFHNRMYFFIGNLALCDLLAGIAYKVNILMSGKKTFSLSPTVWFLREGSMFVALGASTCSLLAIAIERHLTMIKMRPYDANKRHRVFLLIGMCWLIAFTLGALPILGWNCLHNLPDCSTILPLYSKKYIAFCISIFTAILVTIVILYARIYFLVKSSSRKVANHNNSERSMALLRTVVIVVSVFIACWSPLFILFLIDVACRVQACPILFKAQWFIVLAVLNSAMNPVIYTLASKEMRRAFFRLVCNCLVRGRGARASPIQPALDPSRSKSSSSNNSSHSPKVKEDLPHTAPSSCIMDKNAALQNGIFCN

[13] = biological target: T1, Sphingosine 1-phosphate receptor 1; assay: Displacement of [33P]-SIP from human recombinant S1P1 expressed in CHO cell membranes measured after 45 mins by TopCount scintillation counting method; parameters: species or system Cell membrane
[14] = biological target: T1, Sphingosine 1-phosphate receptor 1; assay: Agonist activity at human recombinant S1P1 expressed in CHO cells assessed as stimulation of ERK phosphorylation incubated for 7 mins by microplate reader analysis; assay type: cell-based
[15] = biological target: T1, Sphingosine 1-phosphate receptor 1; assay: Agonist activity at human recombinant C-terminal GFP-fused S1P1 expressed in CHO cells assessed as induction of receptor internalization incubated for 50 mins by fluorescence based confocal laser scanning microscopic analysis; assay type: cell-based
Rattus norvegicus [16] = assay: Reduction in circulating lymphocytes count in Lewis rat at 5 mg/kg, po measured at 4 hrs by hematology analyzer based analysis; assay type: functional; parameters: scale not given: the % may be the effect or the level left; outline: as §1
[17] = Reduction in circulating lymphocytes count in Lewis rat at 5 mg/kg, po measured at 24 hrs by hematology analyzer based analysis; assay type: ADME, organism-based; parameters: scale not given: the % may be the effect or the level left; details: in vivo; outline: as §1
[18] = Drug concentration in Lewis rat blood assessed as concentration of parent compound at 5 mg/kg, po measured at 24 hrs by LC-MS/MS analysis; assay type: ADME, organism-based; outline: as §3
[19] = Pulmonary toxicity in Lewis rat assessed as fold elevation of BAL protein content at 5 mg/kg, po by chemistry analyzer based analysis relative to control; assay type: organism-based; details: in vivo; outline: as §2
[20] = Drug concentration in Lewis rat blood assessed as concentration of parent compound at 5 mg/kg, po measured at 4 hrs by LC-MS/MS analysis; assay type: ADME, organism-based; details: read-out: Ct; outline: as §3
[21] = Drug metabolism in Lewis rat blood assessed as parent compound concentration at 0.5 mg/kg, po measured at 24 hrs by LC-MS/MS analysis; assay type: ADME, organism-based; details: for concentration at 24 h: Lewis, blood, read-out: Ct; outline: as §3
[22] = Reduction in circulating lymphocytes count in Lewis rat at 0.5 mg/kg, po measured at 24 hrs by hematology analyzer based analysis; assay type: ADME, organism-based; parameters: scale not given: the % may be the effect or the level left; details: in vivo; outline: as §3
[23] = Drug metabolism in Lewis rat blood assessed as parent compound concentration at 0.5 mg/kg, po measured at 4 hrs by LC-MS/MS analysis; assay type: ADME, organism-based; details: for Ct: in vivo, 0.5 mg/kg, 4 h, BLD = below limit of detection; outline: as §3
[24] = Reduction in circulating lymphocytes count in Lewis rat at 0.5 mg/kg, po measured at 4 hrs by hematology analyzer based analysis; assay type: ADME, organism-based; parameters: scale not given: the % may be the effect or the level left; details: in vivo; outline: as §3
[25] = Pulmonary toxicity in Lewis rat assessed as fold elevation of BAL protein content at 2 mg/kg, po by chemistry analyzer based analysis relative to control; assay type: organism-based; details: in vivo; outline: as §2
[26] = AUC ratio in orally dosed cynomolgus monkey blood assessed as phosphate metabolite to parent compound; assay type: ADME, organism-based, Macaca fascicularis; details: in vivo, po
Outline: (§5)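 Phosphate-to-parent ratio computed as blood AUC ratio after oral dosing in rats, dogs and monkeys.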

[27] = AUC ratio in orally dosed Sprague-Dawley rat blood assessed as phosphate metabolite to parent compound; assay type: ADME, organism-based; details: in vivo, po; outline: as §5
[28] = AUC ratio in orally dosed Beagle dog blood assessed as phosphate metabolite to parent compound; assay type: ADME, organism-based, Canis lupus familiaris; details: in vivo, po; outline: as §5
[29] = AUC ratio in orally dosed human blood assessed as phosphate metabolite to parent compound; assay type: ADME, organism-based; details: po

SMILES: CCCOCCOC[C@@H]1CCc2cc([C@H]3CC[C@](N)(CO)C3)ccc2C1
Activity (Rattus norvegicus [16]): 72%
Activity [17]: 70%
concentration at 24 h ([18]; Lewis, blood, read-out: Ct): 28 nM
fold change (FC) [19]: 1.4
concentration at 4 h [20]: 360 nM

SMILES: CCCCCSC[C@@H]1CCc2cc([C@H]3CC[C@](N)(CO)C3)ccc2C1
concentration at 24 h [21]: < 31 nM
Activity [22]: 63%
Ct [23]: Bld
Activity [24]: 0%

SMILES: CCCCCCCCc1ccc(CCC(N)(CO)CO)cc1 [FINGOLIMOD]
Ratio AUC [26]: 5.9
Ratio AUC [27]: 5.6
Ratio AUC [28]: 3.7
Ratio AUC [29]: 0.42

SMILES: CCCCS(=O)(=O)C[C@@H]1CCc2cc([C@H]3CC[C@](N)(CO)C3)ccc2C1
Activity (Rattus norvegicus [16]): 13%
Activity [17]: 16%
Ct ([18]; in vivo, 5 mg/kg, 24 h, BLD = below limit of detection): Bld
fold change (FC) [19]: 0.8
concentration at 4 h [20]: 44 nM

SMILES: CCOCCC[C@H]1CCc2cc([C@H]3CC[C@](N)(COP(=O)(O)O)C3)ccc2C1
EC50 [11]: 2.1 nM
EC50 [12]: > 1000 nM
IC50 [13]: 0.04 nM
EC50 [14]: 5.2 nM
EC50 [15]: 0.4 nM

SMILES: CCCSCCC1CCc2cc([C@H]3CC[C@](N)(CO)C3)ccc2C1 (single isomer, unassigned)
concentration at 24 h [21]: 20 nM
Activity [7]: -61%
Activity [22]: 60%
concentration at 4 h ([23]; Lewis, blood, read-out: Ct): 43 nM
Activity [9]: -26%
Activity [24]: 0%

SMILES: CCCCCSC[C@H]1CCc2cc([C@H]3CC[C@](N)(CO)C3)ccc2C1
Ct ([21]; in vivo, 0.5 mg/kg, 24 h, BLD = below limit of detection): Bld
Activity [7]: -41%
Activity [22]: 56%
Ct [23]: Bld
Activity [9]: -29%
Activity [24]: 0%

The next lines start with results.

IC50 [1]: 2.5 nM
SMILES: CCCCCC[C@@H]1CCc2cc([C@H]3CC[C@](N)(COP(=O)(O)O)C3)ccc2C1

concentration ([4]; in vivo, 2 mg/kg, 4 h, 2 mg/kg, 4 h): 271 nM
concentration [5]: 78 nM
Ratio [6]: 0.77
Activity [8]: 78%
half-life [10]: 16 h
SMILES: COCCCCC1CCc2cc([C@H]3CC[C@](N)(CO)C3)ccc2C1 (stereo in doubt; 13b)
Activity (Rattus norvegicus [2]; 2 mg/kg, 4 h): 65%
fold change (FC) [3]: 2.1
Activity [7]: -29%
Activity [9]: -15%

EC50 [11]: 2.1 nM
EC50 [12]: > 1000 nM
IC50 [13]: 0.016 nM
EC50 [14]: 2.7 nM
EC50 [15]: 4.9 nM
SMILES: COCCCCC[C@@H]1CCc2cc([C@H]3CC[C@](N)(COP(=O)(O)O)C3)ccc2C1

concentration at 4 h [4]: 300 nM
concentration [5]: 110 nM
Ratio [6]: 1.4
Activity [8]: 87%
SMILES: COCCCCC1CCc2cc([C@H]3CC[C@](N)(CO)C3)ccc2C1 (stereo in doubt; 13a)
Activity (Rattus norvegicus [2]; 2 mg/kg, 4 h): 78%
fold change (FC) [3]: 1.7

concentration at 4 h [4]: 265 nM
concentration [5]: 69 nM
Ratio [6]: 3.9
Activity [8]: 84%
half-life [10]: 31 h
SMILES: COCCCCCCC1CCc2cc([C@H]3CC[C@](N)(CO)C3)ccc2C1 (stereo in doubt; 25a)
Activity (Rattus norvegicus [2]; 2 mg/kg, 4 h): 70%
Activity [7]: -32%
fold change (FC) [25]: 1.7
Activity [9]: -16%

concentration at 4 h [4]: 129 nM
concentration [5]: 51 nM
Ratio [6]: 8.2
Activity [8]: 81%
half-life [10]: 15 h
SMILES: COCCCCCC1CCc2cc([C@H]3CC[C@](N)(CO)C3)ccc2C1 (single isomer, unassigned; 23)
Activity (Rattus norvegicus [2]): 78%
Activity [7]: -40%
fold change (FC) [25]: 1.9
Activity [9]: -20%
